The inhibition is the percentage by which the read-out fell short of the control. For orientation: Ki means a dissociation constant, usually derived from enzyme kinetics or from competition with a known ligand. As usually defined, the IC50 is the concentration at which inhibition is half-maximal.

Activity calls are given as the source filed them. The calls are words filed in the database; no cut-off is given here. Some results are limits rather than exact numbers.

Series [1] can be described thus: Thiol reactivity using recombinant human full length 13C-labeled La antigen (100 to 324 residues) expressed in Escherichia coli BL21(DE3) by ALARM NMR.
The target of series [2] is T1, Pro-cathepsin H (Homo sapiens) (UniProt P09668).
T1 sequence (whole entry): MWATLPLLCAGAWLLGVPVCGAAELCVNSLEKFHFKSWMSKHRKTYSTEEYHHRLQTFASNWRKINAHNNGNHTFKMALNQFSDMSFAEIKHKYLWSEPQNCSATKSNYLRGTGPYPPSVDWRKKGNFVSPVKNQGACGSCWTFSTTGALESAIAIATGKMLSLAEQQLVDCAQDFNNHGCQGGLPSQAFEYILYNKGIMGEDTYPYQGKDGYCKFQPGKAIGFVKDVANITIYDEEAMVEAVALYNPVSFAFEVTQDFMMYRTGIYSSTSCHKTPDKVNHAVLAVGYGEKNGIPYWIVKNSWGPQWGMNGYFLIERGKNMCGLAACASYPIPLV
The experiment in a line: Inhibition of Cathepsin H (unknown origin) at 10 uM.

Series [3] has as its target Cathepsin C (Dipeptidyl peptidase 1) (Homo sapiens, UniProt P53634). The series can be described thus: Inhibition of Cathepsin C (unknown origin) at 10 uM.
The target of another series is Cathepsin B (Homo sapiens, UniProt P07858). The series can be described thus: Inhibition of human liver cathepsin B using Z-Phe-Arg-AMC as substrate by kinetic fluorescence assay.
Series [4] is described as follows: Selectivity ratio of Ki for human liver cathepsin L to Ki for human erythrocytes calpain-1.
In series [5] the target is T2, Calpain-1 catalytic subunit (Homo sapiens) (UniProt P07384).
T2 sequence (whole entry): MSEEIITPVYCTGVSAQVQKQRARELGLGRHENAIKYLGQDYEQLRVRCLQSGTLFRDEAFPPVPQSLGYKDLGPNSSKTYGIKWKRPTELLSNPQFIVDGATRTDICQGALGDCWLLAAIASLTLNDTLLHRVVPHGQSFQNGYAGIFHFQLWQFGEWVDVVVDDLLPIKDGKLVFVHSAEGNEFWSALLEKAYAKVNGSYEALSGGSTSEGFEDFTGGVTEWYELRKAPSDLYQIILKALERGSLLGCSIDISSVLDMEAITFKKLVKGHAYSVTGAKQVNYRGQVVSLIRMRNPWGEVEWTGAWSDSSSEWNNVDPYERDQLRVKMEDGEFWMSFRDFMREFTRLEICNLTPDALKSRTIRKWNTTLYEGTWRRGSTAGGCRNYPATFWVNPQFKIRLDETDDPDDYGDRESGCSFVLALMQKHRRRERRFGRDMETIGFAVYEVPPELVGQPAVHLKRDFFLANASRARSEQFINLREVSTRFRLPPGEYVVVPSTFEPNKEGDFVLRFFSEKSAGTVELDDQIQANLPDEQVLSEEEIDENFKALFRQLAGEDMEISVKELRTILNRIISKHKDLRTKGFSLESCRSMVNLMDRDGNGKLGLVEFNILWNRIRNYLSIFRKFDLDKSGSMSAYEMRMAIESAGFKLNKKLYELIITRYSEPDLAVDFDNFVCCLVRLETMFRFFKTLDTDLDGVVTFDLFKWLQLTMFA
The series can be described thus: Inhibition of human erythrocytes calpain-1 using Suc-Leu-Tyr-AMC as substrate in presence of up to 10 mM glutathione by kinetic fluorescence assay.

The nature of series [6]: Selectivity ratio of Ki for human liver cathepsin B to Ki for human erythrocytes calpain-1.
Series [7] deals with T3, Calpain-1 catalytic subunit (Homo sapiens, UniProt P07384).
T3 sequence (P07384 whole entry): T2 sequence (whole entry)
The experiment in a line: Inhibition of human erythrocytes calpain-1 using Suc-Leu-Tyr-AMC as substrate by kinetic fluorescence assay. The following applies: read-out: Ki.

The species named for series [8] is Homo sapiens. The series can be described thus: Selectivity ratio of Ki for recombinant human procathepsin K expressed in Escherichia coli to Ki for human erythrocytes calpain-1. In short, it runs like this:
(§1)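 Ki ratios from kinetic fluorescence assays. Cathepsins B (0.25 nM), L (1 nM), K (3 nM) and S (0.5 nM) in MES buffer at pH 6.0. All at room temperature; Ki by Cheng-Prusoff.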

Another series deals with T4, Cathepsin K (Homo sapiens, UniProt P43235).
T4 sequence (P43235 whole entry): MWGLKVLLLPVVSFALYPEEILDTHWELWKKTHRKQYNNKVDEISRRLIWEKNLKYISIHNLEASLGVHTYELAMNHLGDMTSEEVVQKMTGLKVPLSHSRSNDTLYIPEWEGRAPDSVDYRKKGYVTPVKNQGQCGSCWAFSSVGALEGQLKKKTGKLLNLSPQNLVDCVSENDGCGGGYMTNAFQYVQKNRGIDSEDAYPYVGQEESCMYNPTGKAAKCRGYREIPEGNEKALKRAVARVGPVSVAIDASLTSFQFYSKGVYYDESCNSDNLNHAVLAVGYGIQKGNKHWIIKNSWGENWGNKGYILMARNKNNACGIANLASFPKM
The series can be described thus: Inhibition of human procathepsin K expressed in Escherichia coli using Z-Gly-Pro-Arg-AMC as substrate by kinetic fluorescence assay. The gist of the method:
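Cathepsin K at 3 nM, activated from E. coli-expressed recombinant human procathepsin K. Substrate 10 µM Z-Gly-Pro-Arg-AMC in MES/EDTA/Brij 35/L-cysteine buffer, pH 6.0, room temperature. Ki obtained via Cheng-Prusoff from IC50. Mean of 2–4 curves.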

In the next series the target is Cathepsin S (Homo sapiens, UniProt P25774). The experiment in a line: Inhibition of human cathepsin S expressed in Escherichia coli using Z-Val-Val-Arg-AMC as substrate by kinetic fluorescence assay.
Chain of Cathepsin S (P25774 whole entry): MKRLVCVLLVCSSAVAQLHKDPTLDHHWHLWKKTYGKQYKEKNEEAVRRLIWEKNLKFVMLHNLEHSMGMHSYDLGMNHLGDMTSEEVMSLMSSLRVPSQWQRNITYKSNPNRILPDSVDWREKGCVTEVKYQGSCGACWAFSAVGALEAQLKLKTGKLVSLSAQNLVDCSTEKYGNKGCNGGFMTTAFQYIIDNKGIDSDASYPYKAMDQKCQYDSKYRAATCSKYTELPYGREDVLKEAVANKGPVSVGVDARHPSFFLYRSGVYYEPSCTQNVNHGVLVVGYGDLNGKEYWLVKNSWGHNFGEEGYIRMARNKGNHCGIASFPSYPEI
Series [9] in a line: Inhibition of human liver cathepsin L using Z-Phe-Arg-AMC as substrate by kinetic fluorescence assay.
The species entered for series [10] is Homo sapiens. The series can be described thus: Selectivity ratio of Ki for recombinant human cathepsin S expressed in Escherichia coli to Ki for human erythrocytes calpain-1. In short, it runs like this: as §1
Series [11] is described as follows: Drug level in monkey hepatocytes treated with [3H]-labeled N-(4-Amino-3,4-dioxo-1-phenylbutan-2-yl)-2-(3-(4-fluorophenyl)-1H-pyrazol-1-yl)nicotinamide assesseed as cytosolic carbonyl reductase-mediated compound formation. To be noted: rhesus monkey. Format: ADME, cell-based, Macaca mulatta.
The target in series [12] is T5, Carbonyl reductase [NADPH] 1 (Homo sapiens, UniProt P16152).
T5 sequence (P16152 whole entry): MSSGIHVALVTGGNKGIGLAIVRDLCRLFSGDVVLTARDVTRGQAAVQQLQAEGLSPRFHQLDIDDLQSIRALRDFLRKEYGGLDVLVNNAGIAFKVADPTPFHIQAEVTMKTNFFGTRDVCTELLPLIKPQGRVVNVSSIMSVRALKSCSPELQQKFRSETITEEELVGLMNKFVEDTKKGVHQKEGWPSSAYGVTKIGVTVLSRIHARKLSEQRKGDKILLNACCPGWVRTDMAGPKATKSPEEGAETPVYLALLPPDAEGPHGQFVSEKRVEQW
The experiment in a line: Drug level in human blood treated with [3H]-labeled N-(4-Amino-3,4-dioxo-1-phenylbutan-2-yl)-2-(3-(4-fluorophenyl)-1H-pyrazol-1-yl)nicotinamide assesseed as cytosolic carbonyl reductase-mediated compound formation. Format: ADME. The following applies: cytosol.

In series [13] the target is T5, Carbonyl reductase [NADPH] 1. The experiment in a line: Drug level in human hepatocytes treated with [3H]-labeled N-(4-Amino-3,4-dioxo-1-phenylbutan-2-yl)-2-(3-(4-fluorophenyl)-1H-pyrazol-1-yl)nicotinamide assesseed as cytosolic carbonyl reductase-mediated compound formation. Format: ADME, cell-based.
Series [14] can be described thus: Drug level in monkey blood treated with [3H]-labeled N-(4-Amino-3,4-dioxo-1-phenylbutan-2-yl)-2-(3-(4-fluorophenyl)-1H-pyrazol-1-yl)nicotinamide assesseed as cytosolic carbonyl reductase-mediated compound formation. Format: ADME, Macaca mulatta. The following applies: rhesus monkey, cytosol.
Series [15] has as its target T6, Calpain-1 catalytic subunit (Rattus norvegicus) (UniProt P97571).
T6 sequence (whole entry): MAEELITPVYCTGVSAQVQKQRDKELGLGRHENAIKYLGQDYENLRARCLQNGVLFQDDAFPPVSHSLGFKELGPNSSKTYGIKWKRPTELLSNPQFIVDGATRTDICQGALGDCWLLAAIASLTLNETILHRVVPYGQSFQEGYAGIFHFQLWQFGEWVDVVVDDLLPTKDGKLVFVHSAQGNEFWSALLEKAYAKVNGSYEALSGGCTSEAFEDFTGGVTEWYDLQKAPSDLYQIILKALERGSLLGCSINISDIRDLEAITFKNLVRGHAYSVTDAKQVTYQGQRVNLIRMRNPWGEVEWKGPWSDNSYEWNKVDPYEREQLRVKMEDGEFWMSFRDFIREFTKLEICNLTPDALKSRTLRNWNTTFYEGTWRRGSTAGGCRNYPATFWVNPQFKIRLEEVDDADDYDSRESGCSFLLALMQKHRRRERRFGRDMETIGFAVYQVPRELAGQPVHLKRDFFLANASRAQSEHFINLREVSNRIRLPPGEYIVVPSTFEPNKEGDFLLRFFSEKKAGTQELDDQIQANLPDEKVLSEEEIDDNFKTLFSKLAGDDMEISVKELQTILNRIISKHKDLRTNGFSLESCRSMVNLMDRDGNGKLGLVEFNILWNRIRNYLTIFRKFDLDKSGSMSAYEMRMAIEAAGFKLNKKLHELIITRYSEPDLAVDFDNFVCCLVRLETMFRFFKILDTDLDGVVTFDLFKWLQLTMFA
The experiment in a line: (§2) Inhibition of calpain-1 in rat hippocampal slices assessed as prevention of NMDA-induced spectrin cleavage preincubated for 30 mins followed by NMDA addition measured after 5 hrs by Western blot analysis. The gist of the method:
(§3)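 Organotypic rat hippocampal slice cultures kept 6–8 days in 2% serum medium; 30 min inhibitor pre-incubation, then 10 µM NMDA for 5 h at 34°C, 5% CO2. Slices lysed; 150/145 kDa spectrin breakdown products quantified by densitometric Western blot with anti-spectrin alpha chain antibody.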
(In general: A western blot detects proteins with antibodies after separation by electrophoresis.)

The target in series [16] is T7, Calpain-1 catalytic subunit (Rattus norvegicus, UniProt P97571).
T7 sequence (P97571 whole entry): T6 sequence (whole entry)
The description is as §2. The gist of the method: as §3

The nature of series [17]: Solubility of the compound. Format: physicochemical.

Chain of Cathepsin C (Dipeptidyl peptidase 1) (P53634 25-134 limits assumed): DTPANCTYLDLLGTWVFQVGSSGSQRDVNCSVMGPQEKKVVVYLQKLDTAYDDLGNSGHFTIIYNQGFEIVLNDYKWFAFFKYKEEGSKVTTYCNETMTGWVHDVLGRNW
Chain of Cathepsin C (Dipeptidyl peptidase 1) (P53634 231-394 limits assumed): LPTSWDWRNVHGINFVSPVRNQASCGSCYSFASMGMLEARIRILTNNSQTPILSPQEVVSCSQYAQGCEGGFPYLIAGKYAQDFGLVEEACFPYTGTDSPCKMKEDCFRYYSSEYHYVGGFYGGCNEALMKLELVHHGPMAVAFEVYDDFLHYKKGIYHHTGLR
Chain of Cathepsin C (Dipeptidyl peptidase 1) (P53634 395-463 limits assumed): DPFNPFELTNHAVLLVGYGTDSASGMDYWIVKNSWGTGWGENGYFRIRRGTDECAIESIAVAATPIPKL

With `CCN(CC)Cc1ccc(/C=C/c2ccccc2C(=O)NC(Cc2ccccc2)C(=O)C(N)=O)cc1` (configuration not stated), in series [1], the Thiol reactivity entry was “Metabolite not detected”. The inhibition in [2] stood at 84%. Moreover, at 10 µM the inhibition in series [3] was 94%. For the same compound, the inhibitory constant (Ki) on Cathepsin B was 28 nM; in series [7], 56 nM; on Cathepsin K, 1.8 nM; on Cathepsin S it was 3290 nM; in series [9] it was 137 nM. Further, the “Ratio Ki” value was 2.5 in [4], less than 1 in [6], less than 0.1 in the series filed under Homo sapiens [8] and 59 in the series listed under Homo sapiens [10]. Further, the inhibition result in [5] is “Active”.
Turning to `NC(=O)C(O)C(Cc1ccccc1)NC(=O)c1cccnc1-n1ccc(-c2ccc(F)cc2)n1` (configuration not stated), the Drug metabolism entry in [11], in [12], in series [13] and in series [14] was “Metabolite_Detected” each time.
For `NC(=O)C(=O)C(Cc1ccccc1)NC(=O)c1cccnc1-n1cc2c(n1)-c1ccccc1OC2` (configuration not stated), in series [1], the Thiol reactivity entry is reported as “Metabolite not detected”. Also, in [15], the fIC50 worked out at 65 nM. For the same compound, the IC50 in series [16] came to 2020 nM. The “Ratio Ki” value is 278 in series [4], 29 in [6], 47 in the series filed under Homo sapiens [8] and greater than 500 in the series listed under Homo sapiens [10]. For the same compound, the inhibition result in series [5] was “Active”. Moreover, the inhibitory constant (Ki) in series [7] turned out to be 8 nM. Moreover, in [17], the solubility result was “Insoluble”.

The values above are taken from ChEMBL document CHEMBL4038338 (J Med Chem, 2017).
